Results taken from ChEMBL document CHEMBL4152188, “Design, synthesis and biological evaluation of C(4) substituted monobactams as antibacterial agents against multidrug-resistant Gram-negative bacteria” (Eur J Med Chem, 2018).
≈ marks a conversion by molar mass, not a printed value.

How the values were obtained:
Assay type in all cases: functional
Escherichia coli [1] = assay: Antibacterial activity against extended-spectrum beta-lactamase producing Escherichia coli isolate 212648 after 18 hrs by CLSI broth microdilution method; conditions: isolate 212648, 18 h
Escherichia coli [2] = assay: Selectivity index, ratio of MIC for against extended-spectrum beta-lactamase producing Escherichia coli isolate 208687 to MIC for extended-spectrum beta-lactamase producing Escherichia coli isolate 208687 in presence of BPL
Escherichia coli [3] = assay: Antibacterial activity against Escherichia coli isolate 210737 after 18 hrs by CLSI broth microdilution method; conditions: isolate 210737, 18 h
Escherichia coli [4] = assay: Antibacterial activity against extended-spectrum beta-lactamase producing Escherichia coli isolate 208687 after 18 hrs by CLSI broth microdilution method; conditions: isolate 208687, 18 h
Escherichia coli [5] = assay: Antibacterial activity against extended-spectrum beta-lactamase producing Escherichia coli isolate 208687 after 18 hrs in presence of BPL by CLSI broth microdilution method; conditions: isolate 208687, 18 h
Summary of the method: (§1)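 CLSI broth microdilution against clinical isolates (ESBL E. coli, KPC-2 MDR K. pneumoniae, IMP-4 MDR P. aeruginosa; five per species). Iron limitation: Mueller-Hinton broth supplemented with 16 mg/liter 2,2'-bipyridyl to complex iron and induce iron uptake systems. Read-out: MIC.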

Escherichia coli [6] = assay: Antibacterial activity against Escherichia coli isolate 210737 after 18 hrs in presence of BPL by CLSI broth microdilution method; conditions: isolate 210737, 18 h; summary of the method: as §1
Escherichia coli [7] = assay: Selectivity index, ratio of MIC for against Escherichia coli isolate 210737 to MIC for Escherichia coli isolate 210737 in presence of BPL
Escherichia coli [8] = assay: Antibacterial activity against extended-spectrum beta-lactamase producing Escherichia coli isolate 212648 after 18 hrs in presence of BPL by CLSI broth microdilution method; conditions: isolate 212648, 18 h; summary of the method: as §1
Escherichia coli [9] = assay: Selectivity index, ratio of MIC for against extended-spectrum beta-lactamase producing Escherichia coli isolate 212648 to MIC for extended-spectrum beta-lactamase producing Escherichia coli isolate 212648 in presence of BPL
Escherichia coli [10] = assay: Antibacterial activity against extended-spectrum beta-lactamase producing Escherichia coli isolate 209285 after 18 hrs by CLSI broth microdilution method; conditions: isolate 209285, 18 h
Escherichia coli [11] = assay: Antibacterial activity against extended-spectrum beta-lactamase producing Escherichia coli isolate 209285 after 18 hrs in presence of BPL by CLSI broth microdilution method; conditions: isolate 209285, 18 h; summary of the method: as §1
Escherichia coli [12] = assay: Selectivity index, ratio of MIC for against extended-spectrum beta-lactamase producing Escherichia coli isolate 209285 to MIC for extended-spectrum beta-lactamase producing Escherichia coli isolate 209285 in presence of BPL
Escherichia coli [13] = assay: Antibacterial activity against extended-spectrum beta-lactamase producing Escherichia coli isolate 106342 after 18 hrs by CLSI broth microdilution method; conditions: isolate 106342, 18 h
Escherichia coli [14] = assay: Antibacterial activity against extended-spectrum beta-lactamase producing Escherichia coli isolate 106342 after 18 hrs in presence of BPL by CLSI broth microdilution method; conditions: isolate 106342, 18 h; summary of the method: as §1
Escherichia coli [15] = assay: Selectivity index, ratio of MIC for against extended-spectrum beta-lactamase producing Escherichia coli isolate 106342 to MIC for extended-spectrum beta-lactamase producing Escherichia coli isolate 106342 in presence of BPL
Klebsiella pneumoniae [16] = assay: Antibacterial activity against KPC-2 producing Klebsiella pneumoniae isolate 212423 after 18 hrs by CLSI broth microdilution method; conditions: isolate 212423, 18 h
Klebsiella pneumoniae [17] = assay: Antibacterial activity against KPC-2 producing Klebsiella pneumoniae isolate 212423 after 18 hrs in presence of BPL by CLSI broth microdilution method; conditions: isolate 212423, 18 h; summary of the method: as §1
Klebsiella pneumoniae [18] = assay: Selectivity index, ratio of MIC for against KPC-2 producing Klebsiella pneumoniae isolate 212423 to MIC for against KPC-2 producing Klebsiella pneumoniae isolate 212423 in presence of BPL
Klebsiella pneumoniae [19] = assay: Antibacterial activity against KPC-2 producing Klebsiella pneumoniae isolate 209632 after 18 hrs by CLSI broth microdilution method; conditions: isolate 209632, 18 h
Klebsiella pneumoniae [20] = assay: Antibacterial activity against KPC-2 producing Klebsiella pneumoniae isolate 209632 after 18 hrs in presence of BPL by CLSI broth microdilution method; conditions: isolate 209632, 18 h; summary of the method: as §1
Klebsiella pneumoniae [21] = assay: Selectivity index, ratio of MIC for against KPC-2 producing Klebsiella pneumoniae isolate 209632 to MIC for against KPC-2 producing Klebsiella pneumoniae isolate 209632 in presence of BPL
Klebsiella pneumoniae [22] = assay: Antibacterial activity against KPC-2 producing Klebsiella pneumoniae isolate 209735 after 18 hrs by CLSI broth microdilution method; conditions: isolate 209735, 18 h
Klebsiella pneumoniae [23] = assay: Antibacterial activity against KPC-2 producing Klebsiella pneumoniae isolate 209735 after 18 hrs in presence of BPL by CLSI broth microdilution method; conditions: isolate 209735, 18 h; summary of the method: as §1
Klebsiella pneumoniae [24] = assay: Selectivity index, ratio of MIC for against KPC-2 producing Klebsiella pneumoniae isolate 209735 to MIC for against KPC-2 producing Klebsiella pneumoniae isolate 209735 in presence of BPL
Klebsiella pneumoniae [25] = assay: Antibacterial activity against KPC-2 producing Klebsiella pneumoniae isolate 212232 after 18 hrs by CLSI broth microdilution method; conditions: isolate 212232, 18 h
Klebsiella pneumoniae [26] = assay: Antibacterial activity against KPC-2 producing Klebsiella pneumoniae isolate 212232 after 18 hrs in presence of BPL by CLSI broth microdilution method; conditions: isolate 212232, 18 h; summary of the method: as §1
Klebsiella pneumoniae [27] = assay: Selectivity index, ratio of MIC for against KPC-2 producing Klebsiella pneumoniae isolate 212232 to MIC for against KPC-2 producing Klebsiella pneumoniae isolate 212232 in presence of BPL
Klebsiella pneumoniae [28] = assay: Antibacterial activity against KPC-2 producing Klebsiella pneumoniae isolate 212229 after 18 hrs by CLSI broth microdilution method; conditions: isolate 212229, 18 h
Klebsiella pneumoniae [29] = assay: Antibacterial activity against KPC-2 producing Klebsiella pneumoniae isolate 212229 after 18 hrs in presence of BPL by CLSI broth microdilution method; conditions: isolate 212229, 18 h; summary of the method: as §1
Klebsiella pneumoniae [30] = assay: Selectivity index, ratio of MIC for against KPC-2 producing Klebsiella pneumoniae isolate 212229 to MIC for against KPC-2 producing Klebsiella pneumoniae isolate 212229 in presence of BPL
Pseudomonas aeruginosa [31] = assay: Antibacterial activity against IMP-4 producing Pseudomonas aeruginosa isolate 212886 after 18 hrs by CLSI broth microdilution method; conditions: isolate 212886, 18 h
Pseudomonas aeruginosa [32] = assay: Antibacterial activity against IMP-4 producing Pseudomonas aeruginosa isolate 212886 after 18 hrs in presence of BPL by CLSI broth microdilution method; conditions: isolate 212886, 18 h; summary of the method: as §1
Pseudomonas aeruginosa [33] = assay: Selectivity index, ratio of MIC for against IMP-4 producing Pseudomonas aeruginosa isolate 212886 to MIC for against IMP-4 producing Pseudomonas aeruginosa isolate 212886 in presence of BPL
Pseudomonas aeruginosa [34] = assay: Antibacterial activity against IMP-4 producing Pseudomonas aeruginosa isolate 209471 after 18 hrs by CLSI broth microdilution method; conditions: isolate 209471, 18 h
Pseudomonas aeruginosa [35] = assay: Antibacterial activity against IMP-4 producing Pseudomonas aeruginosa isolate 209471 after 18 hrs in presence of BPL by CLSI broth microdilution method; conditions: isolate 209471, 18 h; summary of the method: as §1
Pseudomonas aeruginosa [36] = assay: Selectivity index, ratio of MIC for against IMP-4 producing Pseudomonas aeruginosa isolate 209471 to MIC for against IMP-4 producing Pseudomonas aeruginosa isolate 209471 in presence of BPL
Pseudomonas aeruginosa [37] = assay: Antibacterial activity against IMP-4 producing Pseudomonas aeruginosa isolate 208247 after 18 hrs by CLSI broth microdilution method; conditions: isolate 208247, 18 h
Pseudomonas aeruginosa [38] = assay: Antibacterial activity against IMP-4 producing Pseudomonas aeruginosa isolate 208247 after 18 hrs in presence of BPL by CLSI broth microdilution method; conditions: isolate 208247, 18 h; summary of the method: as §1
Pseudomonas aeruginosa [39] = assay: Selectivity index, ratio of MIC for against IMP-4 producing Pseudomonas aeruginosa isolate 208247 to MIC for against IMP-4 producing Pseudomonas aeruginosa isolate 208247 in presence of BPL
Pseudomonas aeruginosa [40] = assay: Antibacterial activity against IMP-4 producing Pseudomonas aeruginosa isolate 209321 after 18 hrs by CLSI broth microdilution method; conditions: isolate 209321, 18 h
Pseudomonas aeruginosa [41] = assay: Antibacterial activity against IMP-4 producing Pseudomonas aeruginosa isolate 209321 after 18 hrs in presence of BPL by CLSI broth microdilution method; conditions: isolate 209321, 18 h; summary of the method: as §1
Pseudomonas aeruginosa [42] = assay: Selectivity index, ratio of MIC for against IMP-4 producing Pseudomonas aeruginosa isolate 209321 to MIC for against IMP-4 producing Pseudomonas aeruginosa isolate 209321 in presence of BPL
Pseudomonas aeruginosa [43] = assay: Antibacterial activity against IMP-4 producing Pseudomonas aeruginosa isolate 207272 after 18 hrs by CLSI broth microdilution method; conditions: isolate 207272, 18 h
Pseudomonas aeruginosa [44] = assay: Antibacterial activity against IMP-4 producing Pseudomonas aeruginosa isolate 207272 after 18 hrs in presence of BPL by CLSI broth microdilution method; conditions: isolate 207272, 18 h; summary of the method: as §1
Pseudomonas aeruginosa [45] = assay: Selectivity index, ratio of MIC for against IMP-4 producing Pseudomonas aeruginosa isolate 207272 to MIC for against IMP-4 producing Pseudomonas aeruginosa isolate 207272 in presence of BPL

- MIC (Escherichia coli [1]): 0.5 µg/mL (≈ 0.757 µM)
- MIC (Escherichia coli [3]): 0.5 µg/mL (≈ 0.757 µM)
- MIC (Escherichia coli [4]): 2 µg/mL (≈ 3.03 µM)
- MIC (Escherichia coli [5]): 0.125 µg/mL
- MIC (Escherichia coli [6]): 0.25 µg/mL
- MIC (Escherichia coli [8]): 0.25 µg/mL
- MIC (Escherichia coli [10]): 4 µg/mL (≈ 6.05 µM)
- MIC (Escherichia coli [11]): 1 µg/mL
- MIC (Escherichia coli [13]): 1 µg/mL (≈ 1.51 µM)
- MIC (Escherichia coli [14]): 0.5 µg/mL
- MIC (Klebsiella pneumoniae [16]): 1 µg/mL (≈ 1.51 µM)
- MIC (Klebsiella pneumoniae [17]): 0.5 µg/mL
- MIC (Klebsiella pneumoniae [19]): 1 µg/mL (≈ 1.51 µM)
- MIC (Klebsiella pneumoniae [20]): 0.25 µg/mL
- MIC (Klebsiella pneumoniae [22]): 1 µg/mL (≈ 1.51 µM)
- MIC (Klebsiella pneumoniae [23]): 0.5 µg/mL
- MIC (Klebsiella pneumoniae [25]): 2 µg/mL (≈ 3.03 µM)
- MIC (Klebsiella pneumoniae [26]): 0.25 µg/mL
- MIC (Klebsiella pneumoniae [28]): 1 µg/mL (≈ 1.51 µM)
- MIC (Klebsiella pneumoniae [29]): 0.5 µg/mL
- MIC (Pseudomonas aeruginosa [31]): > 64 µg/mL
- MIC (Pseudomonas aeruginosa [32]): 16 µg/mL
- MIC (Pseudomonas aeruginosa [34]): 32 µg/mL (≈ 48.4 µM)
- MIC (Pseudomonas aeruginosa [35]): 32 µg/mL
- MIC (Pseudomonas aeruginosa [37]): > 64 µg/mL
- MIC (Pseudomonas aeruginosa [38]): > 64 µg/mL
- MIC (Pseudomonas aeruginosa [40]): 64 µg/mL (≈ 96.9 µM)
- MIC (Pseudomonas aeruginosa [41]): 64 µg/mL
- MIC (Pseudomonas aeruginosa [43]): 64 µg/mL (≈ 96.9 µM)
- MIC (Pseudomonas aeruginosa [44]): 64 µg/mL
SMILES: Cc1nnc(SC[C@@H]2[C@H](NC(=O)/C(=N\OC(c3cc(=O)c(O)cn3O)C(C)C)c3csc(N)n3)C(=O)N2S(=O)(=O)O)s1 (stereo not given in full)
- Selectivity Index (Escherichia coli [2]): 16
- Selectivity Index (Escherichia coli [7]): 2
- Selectivity Index (Escherichia coli [9]): 2
- Selectivity Index (Escherichia coli [12]): 4
- Selectivity Index (Escherichia coli [15]): 2
- Selectivity Index (Klebsiella pneumoniae [18]): 2
- Selectivity Index (Klebsiella pneumoniae [21]): 4
- Selectivity Index (Klebsiella pneumoniae [24]): 2
- Selectivity Index (Klebsiella pneumoniae [27]): 8
- Selectivity Index (Klebsiella pneumoniae [30]): 2
- Selectivity Index (Pseudomonas aeruginosa [33]): >4
- Selectivity Index (Pseudomonas aeruginosa [36]): 1
- Selectivity Index (Pseudomonas aeruginosa [39]): 1 - 4
- Selectivity Index (Pseudomonas aeruginosa [42]): 1
- Selectivity Index (Pseudomonas aeruginosa [45]): 1
